In ChEMBL document CHEMBL1221207, “Expanding the promiscuity of a natural-product glycosyltransferase by directed evolution” (Nat Chem Biol, 2007):

What was measured:
[1] = system: T1, Oleandomycin glycosyltransferase (Streptomyces antibioticus), Q53685 [P67T,S132F,A242V]; assay: Activity of Streptomyces antibioticus OleD P67T/S132F/A242V mutant assessed as as rate of glucoside formation measured as nanomoles of product formed per minute per mg of enzyme
T1 sequence (whole entry): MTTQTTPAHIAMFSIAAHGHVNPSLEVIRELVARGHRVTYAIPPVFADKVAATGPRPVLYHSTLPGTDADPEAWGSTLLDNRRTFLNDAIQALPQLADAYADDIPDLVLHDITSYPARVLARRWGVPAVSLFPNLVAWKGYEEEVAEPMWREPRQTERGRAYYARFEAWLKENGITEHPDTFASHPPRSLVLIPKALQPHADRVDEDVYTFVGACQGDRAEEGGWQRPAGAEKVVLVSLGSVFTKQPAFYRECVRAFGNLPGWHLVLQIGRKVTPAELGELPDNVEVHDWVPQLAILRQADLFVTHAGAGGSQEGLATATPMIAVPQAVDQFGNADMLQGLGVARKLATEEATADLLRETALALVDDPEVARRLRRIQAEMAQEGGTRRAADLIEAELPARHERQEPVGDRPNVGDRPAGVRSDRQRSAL

[2] = system: T2, Oleandomycin glycosyltransferase (Streptomyces antibioticus), Q53685 [A242V]; assay: Activity of Streptomyces antibioticus OleD A242V mutant assessed as as rate of glucoside formation measured as nanomoles of product formed per minute per mg of enzyme
T2 sequence (whole entry): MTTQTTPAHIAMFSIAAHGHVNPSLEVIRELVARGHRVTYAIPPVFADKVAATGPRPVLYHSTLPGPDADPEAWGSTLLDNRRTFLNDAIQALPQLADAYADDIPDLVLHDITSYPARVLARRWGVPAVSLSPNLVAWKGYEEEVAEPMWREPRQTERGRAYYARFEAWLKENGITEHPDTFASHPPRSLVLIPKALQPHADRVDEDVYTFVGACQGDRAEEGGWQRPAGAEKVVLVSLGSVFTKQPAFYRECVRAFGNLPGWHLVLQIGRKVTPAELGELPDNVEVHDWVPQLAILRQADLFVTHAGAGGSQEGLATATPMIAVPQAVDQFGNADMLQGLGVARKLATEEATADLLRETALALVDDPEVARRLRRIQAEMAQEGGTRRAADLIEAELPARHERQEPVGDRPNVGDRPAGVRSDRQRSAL

[3] = system: T3, Oleandomycin glycosyltransferase (Streptomyces antibioticus), Q53685 [P67T]; assay: Activity of Streptomyces antibioticus OleD P67T mutant assessed as as rate of glucoside formation measured as nanomoles of product formed per minute per mg of enzyme
T3 sequence (whole entry): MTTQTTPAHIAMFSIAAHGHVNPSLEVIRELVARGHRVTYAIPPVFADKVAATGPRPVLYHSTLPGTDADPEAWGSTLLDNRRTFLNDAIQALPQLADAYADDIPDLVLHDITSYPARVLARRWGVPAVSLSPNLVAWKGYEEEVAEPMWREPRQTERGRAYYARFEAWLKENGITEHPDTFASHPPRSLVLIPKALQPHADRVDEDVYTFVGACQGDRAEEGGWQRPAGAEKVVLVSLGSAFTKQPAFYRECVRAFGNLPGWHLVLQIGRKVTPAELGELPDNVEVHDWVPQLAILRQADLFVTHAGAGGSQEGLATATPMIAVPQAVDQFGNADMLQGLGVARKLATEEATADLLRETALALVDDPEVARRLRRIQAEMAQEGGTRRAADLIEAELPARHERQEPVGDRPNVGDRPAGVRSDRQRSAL

[4] = biological target: T4, Oleandomycin glycosyltransferase (Streptomyces antibioticus) (UniProt Q53685); assay: Activity of Streptomyces antibioticus OleD […] mutant assessed as as rate of glucoside formation measured as nanomoles of product formed per minute per mg of enzyme
T4 sequence (whole entry): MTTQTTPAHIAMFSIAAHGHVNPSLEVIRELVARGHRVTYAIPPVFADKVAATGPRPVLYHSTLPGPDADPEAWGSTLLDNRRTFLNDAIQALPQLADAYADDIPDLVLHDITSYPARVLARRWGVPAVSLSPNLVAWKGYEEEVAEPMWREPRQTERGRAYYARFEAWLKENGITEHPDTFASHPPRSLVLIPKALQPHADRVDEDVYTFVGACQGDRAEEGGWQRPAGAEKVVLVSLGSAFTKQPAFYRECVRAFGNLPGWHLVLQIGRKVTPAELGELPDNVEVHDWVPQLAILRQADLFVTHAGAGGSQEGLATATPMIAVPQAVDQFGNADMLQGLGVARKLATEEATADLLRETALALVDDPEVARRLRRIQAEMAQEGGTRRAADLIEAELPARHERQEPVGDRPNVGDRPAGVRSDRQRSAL

[5] = biological target: T4, Oleandomycin glycosyltransferase (Streptomyces antibioticus); assay: Activity at Streptomyces antibioticus wild-type OleD assessed as as rate of glucoside formation measured as nanomoles of product formed per minute per mg of enzyme
[6] = substrate: Cc1cc(=O)oc2cc(O)ccc12; assay: Ratio of Kcat to Km for Streptomyces antibioticus wild-type OleD assessed as as rate of glucoside formation at 10 mM using varying NDP sugar UDP-glucose concentration by enzyme kinetics assay
In short: (§1)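 Steady-state kinetics of wild-type OleD glucosylating the acceptor 4-methylumbelliferone to its 7-O-glucoside, with the acceptor fixed at 10 mM and donor UDP-glucose as the variable substrate. Apparent donor kinetic parameters were taken from the rate versus UDP-glucose concentration data.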

[7] = substrate: Cc1cc(=O)oc2cc(O)ccc12; assay: Activity of Streptomyces antibioticus wild-type OleD assessed as as rate of glucoside formation at 10 mM using varying NDP sugar UDP-glucose concentration by enzyme kinetics assay; in short: as §1
[8] = substrate: Cc1cc(=O)oc2cc(O)ccc12; assay: Ratio of Kcat to Km for Streptomyces antibioticus wild-type OleD assessed as as rate of glucoside formation using varying compound concentration by enzyme kinetics assay
In short: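 Wild-type OleD steady-state kinetics with 4-methylumbelliferone as the variable acceptor, up to 10 mM (its solubility limit in water/DMSO), and UDP-glucose as donor. Read-out was the rate of glucoside formation. kcat/Km was obtained by linear regression of rate against acceptor concentration.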

[9] = substrate: Cc1cc(=O)oc2cc(O)ccc12; assay: Activity of Streptomyces antibioticus OleD P67T/S132F/A242V mutant assessed as as rate of glucoside formation using varying compound concentration by enzyme kinetics assay
In short: (§2)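 Steady-state kinetics with the acceptor 4-methylumbelliferone as the variable substrate and UDP-Glc as donor. The acceptor limit was its solubility in water/DMSO, 10 mM. Apparent Km and kcat were derived from the saturation curve.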

[10] = substrate: Cc1cc(=O)oc2cc(O)ccc12; assay: Ratio of Kcat to Km for Streptomyces antibioticus OleD P67T/S132F/A242V mutant assessed as as rate of glucoside formation using varying compound concentration by enzyme kinetics assay; in short: as §2
[11] = substrate: Cc1cc(=O)oc2cc(O)ccc12; assay: Ratio of Kcat to Km for Streptomyces antibioticus OleD P67T/S132F/A242V mutant assessed as rate of glucoside formation at 10 mM using varying NDP sugar UDP-glucose concentration by enzyme kinetics assay
In short: (§3)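 Steady-state kinetics with donor UDP-Glc varied at a fixed concentration of the acceptor 4-methylumbelliferone. The result was reported as an apparent donor Km, with kcat from the same analysis.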

[12] = substrate: Cc1cc(=O)oc2cc(O)ccc12; assay: Activity of Streptomyces antibioticus OleD P67T/S132F/A242V mutant assessed as rate of glucoside formation at 10 mM using varying NDP sugar UDP-glucose concentration by enzyme kinetics assay; in short: as §3

Molecule: O=c1c(O)c(-c2ccc(O)cc2)oc2cc(O)cc(O)c12
- Activity [1]: 28 nmol/min
- Activity [2]: 15.3 nmol/min
- Activity [3]: 99.9 nmol/min
- Activity [4]: 23 nmol/min
- Activity [5]: 13.2 nmol/min

Molecule: O=C(O)Cc1cc(=O)oc2cc(O)ccc12
- Activity [1]: 3.6 nmol/min
- Activity [2]: 0.16 nmol/min
- Activity [3]: 0.22 nmol/min
- Activity [4]: 0.08 nmol/min

Molecule: O=C(O)c1cc2ccc(O)cc2oc1=O
- Activity [1]: 0.62 nmol/min
- Activity [2]: 0.01 nmol/min
- Activity [3]: 0.022 nmol/min
- Activity [4]: 0.022 nmol/min
- Activity [5]: 0.01 nmol/min

Molecule: O=c1c(-c2ccc(O)cc2)coc2cc(O)ccc12
- Activity [1]: 24 nmol/min
- Activity [2]: 8.5 nmol/min
- Activity [3]: 16 nmol/min
- Activity [4]: 5.5 nmol/min
- Activity [5]: 4.2 nmol/min

Molecule: CC(C)=CCc1cc(C(=O)Nc2c(O)c3ccc(O)c(C)c3oc2=O)ccc1O
- Activity [1]: 1.14 nmol/min
- Activity [2]: 0.33 nmol/min
- Activity [3]: 0.65 nmol/min
- Activity [4]: 0.49 nmol/min
- Activity [5]: 0.24 nmol/min

Molecule: CO[C@H]1C[C@H](O[C@H]2[C@H](C)[C@@H](O[C@@H]3O[C@H](C)C[C@H](N(C)C)[C@H]3O)[C@@H](C)C[C@@]3(CO3)C(=O)[C@H](C)[C@@H](O)[C@@H](C)[C@@H](C)OC(=O)[C@@H]2C)O[C@@H](C)[C@@H]1O
- Activity [1]: 13 nmol/min
- Activity [2]: 70 nmol/min
- Activity [3]: 200 nmol/min
- Activity [4]: 1490 nmol/min
- Activity [5]: 700 nmol/min

Molecule: O=c1c(-c2ccc(O)cc2)coc2cc(O)cc(O)c12
- Activity [1]: 26 nmol/min
- Activity [2]: 14.1 nmol/min
- Activity [3]: 28.8 nmol/min
- Activity [4]: 8.8 nmol/min
- Activity [5]: 3.4 nmol/min

B1: Oleandomycin glycosyltransferase (Streptomyces antibioticus), Q53685 (protein)
chain: MTTQTTPAHIAMFSIAAHGHVNPSLEVIRELVARGHRVTYAIPPVFADKVAATGPRPVLYHSTLPGPDADPEAWGSTLLDNRRTFLNDAIQALPQLADAYADDIPDLVLHDITSYPARVLARRWGVPAVSLSPNLVAWKGYEEEVAEPMWREPRQTERGRAYYARFEAWLKENGITEHPDTFASHPPRSLVLIPKALQPHADRVDEDVYTFVGACQGDRAEEGGWQRPAGAEKVVLVSLGSAFTKQPAFYRECVRAFGNLPGWHLVLQIGRKVTPAELGELPDNVEVHDWVPQLAILRQADLFVTHAGAGGSQEGLATATPMIAVPQAVDQFGNADMLQGLGVARKLATEEATADLLRETALALVDDPEVARRLRRIQAEMAQEGGTRRAADLIEAELPARHERQEPVGDRPNVGDRPAGVRSDRQRSAL
- kcat/Km [6]: 28.8 M⁻¹ s⁻¹
- Km [7]: 300 µM
- kcat [7]: 0.00867 s⁻¹
- kcat/Km [8]: 3 M⁻¹ s⁻¹

B2: Oleandomycin glycosyltransferase (Streptomyces antibioticus), Q53685 P67T,S132F,A242V (protein)
chain: MTTQTTPAHIAMFSIAAHGHVNPSLEVIRELVARGHRVTYAIPPVFADKVAATGPRPVLYHSTLPGTDADPEAWGSTLLDNRRTFLNDAIQALPQLADAYADDIPDLVLHDITSYPARVLARRWGVPAVSLFPNLVAWKGYEEEVAEPMWREPRQTERGRAYYARFEAWLKENGITEHPDTFASHPPRSLVLIPKALQPHADRVDEDVYTFVGACQGDRAEEGGWQRPAGAEKVVLVSLGSVFTKQPAFYRECVRAFGNLPGWHLVLQIGRKVTPAELGELPDNVEVHDWVPQLAILRQADLFVTHAGAGGSQEGLATATPMIAVPQAVDQFGNADMLQGLGVARKLATEEATADLLRETALALVDDPEVARRLRRIQAEMAQEGGTRRAADLIEAELPARHERQEPVGDRPNVGDRPAGVRSDRQRSAL
- Km [9]: 140 µM
- kcat [9]: 0.0247 s⁻¹
- kcat/Km [10]: 177 M⁻¹ s⁻¹
- kcat/Km [11]: 717 M⁻¹ s⁻¹
- Km [12]: 0.03 min⁻¹
- kcat [12]: 0.0215 s⁻¹
